Measured values as given in ChEMBL document CHEMBL4270668, “Design, Synthesis, Molecular Dynamics Simulation, and Functional Evaluation of a Novel Series of 26RFa Peptide Analogues Containing a Mono- or Polyalkyl Guanidino Arginine Derivative” (J Med Chem, 2018).
Starred links: 1 amine or outer side, 2 acyl side, 3 side chain; linkers in the order of their positions; H or OH if unused. Non-standard residues stand in square brackets, D forms with d. Residues, ends and D or L forms follow the SMILES beside them. X25 = C/N=C(/NCCCC[C@H](N[*:1])C(=O)[*:2])N(C)C; X11 = CC(C)CNC(=N)NCCCC[C@H](N[*:1])C(=O)[*:2]; X14 = CCN(CC)C(=N)NCCCC[C@H](N[*:1])C(=O)[*:2]; X16 = CC(C)CNC(=N)NCCC[C@H](N[*:1])C(=O)[*:2]; X24 = N=C(NCCCC[C@H](N[*:1])C(=O)[*:2])N1CCC1; X2 = CCN(C)C(=N)NCCCC[C@H](N[*:1])C(=O)[*:2]; X21 = CCN(C)C(=N)NCCC[C@H](N[*:1])C(=O)[*:2]; X8 = CCN(CC)C(=N)NCCC[C@H](N[*:1])C(=O)[*:2]; X12 = CCCNC(=N)NCCCC[C@H](N[*:1])C(=O)[*:2]; X5 = CCN(CC)C(=N)NCC[C@H](N[*:1])C(=O)[*:2]; X6 = N=C(NCCC[C@H](N[*:1])C(=O)[*:2])N1CCC1; X13 = C/N=C(\NC)NCC[C@H](N[*:1])C(=O)[*:2]; X20 = CCNC(=N)NCCCC[C@H](N[*:1])C(=O)[*:2]; X23 = CN(C)C(=N)NCC[C@H](N[*:1])C(=O)[*:2]; X7 = CCN(C)C(=N)NCC[C@H](N[*:1])C(=O)[*:2]; X9 = N=C(NCC[C@H](N[*:1])C(=O)[*:2])N1CCC1; X10 = CNC(=N)NCCCC[C@H](N[*:1])C(=O)[*:2]; X22 = CCCNC(=N)NCC[C@H](N[*:1])C(=O)[*:2]; Arg(ω-nPr) = CCCNC(=N)NCCC[C@H](N)C(=O)O; Arg(Me2s) = CN=C(NC)NCCC[C@H](N)C(=O)O; X4 = CNC(=N)NCC[C@H](N[*:1])C(=O)[*:2]; Arg(Et) = CCNC(=N)NCCC[C@H](N)C(=O)O; Arg(Me) = CNC(=N)NCCC[C@H](N)C(=O)O; hArg = N=C(N)NCCCC[C@H](N)C(=O)O

Legend:
[1] = target: T1, Pyroglutamylated RF-amide peptide receptor (Homo sapiens, UniProt Q96P65); experiment: Agonist activity at human QRFPR expressed in CHO cells co-expressing Galpha16 assessed as increase Ca2+ mobilization after 3 mins by Fluo-4 AM-based scanning fluorometery; assay type: functional, cell-based
T1 sequence (Q96P65 whole entry): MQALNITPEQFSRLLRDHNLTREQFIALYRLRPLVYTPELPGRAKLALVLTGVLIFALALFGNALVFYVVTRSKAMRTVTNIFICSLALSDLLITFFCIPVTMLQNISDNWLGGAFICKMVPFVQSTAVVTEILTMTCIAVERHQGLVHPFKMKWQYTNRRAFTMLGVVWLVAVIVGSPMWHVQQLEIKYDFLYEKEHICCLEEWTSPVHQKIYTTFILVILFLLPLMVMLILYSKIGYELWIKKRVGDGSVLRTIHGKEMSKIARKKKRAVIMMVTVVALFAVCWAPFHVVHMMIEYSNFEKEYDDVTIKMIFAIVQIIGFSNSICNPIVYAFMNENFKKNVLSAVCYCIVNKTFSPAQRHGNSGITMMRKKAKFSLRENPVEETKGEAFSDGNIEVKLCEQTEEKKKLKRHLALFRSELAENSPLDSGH
Method in brief: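 CHO-Gα16 cells stably expressing human QRFPR, seeded at 40,000 cells/well 24 h ahead. Loaded 1 h with 2 µM Fluo-4 AM plus 0.01% pluronic acid, washed, then 30 min in HBSS with 2.5 mM probenecid and 5 mM HEPES. Compounds added at final 10^-11 to 10^-5 M; fluorescence recorded 3 min on a scanning fluorometer. EC50 from sigmoidal variable-slope fits, ≥3 experiments in triplicate.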

[2] = target: T1, Pyroglutamylated RF-amide peptide receptor; experiment: Antagonist activity at human QRFPR expressed in CHO cells co-expressing Galpha16 assessed as inhibition of 26RFa-induced Ca2+ mobilization preincubated for 15 mins followed by agonist addition measured after 3 mins by Fluo-4 AM-based scanning fluorometery; assay type: functional, cell-based
Method in brief: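 CHO-Gα16-hQRFPR cells loaded 1 h with 2 µM Fluo-4 AM, then incubated 15 min with graded compound. A 10^-7 M final 26RFa pulse was given during recording. Background subtracted, baseline normalized to 100%, peak fluorescence taken per concentration. IC50 from sigmoidal variable-slope fits, ≥3 experiments in triplicate. Maximal effect at 10^-4 M expressed as % inhibition of the 26RFa (10^-7 M) response.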

Compound	EC50 [1]	IC50 [2]
CCCNC(=N)NCC[C@H](NC(=O)[C@H](Cc1ccccc1)NC(=O)[C@H](CO)NC(=O)[C@H](Cc1ccccc1)NC(=O)CNC(=O)CN)C(=O)N[C@@H](Cc1ccccc1)C(N)=O (H-GGFSF[X22]F-NH2)	> 100 µM	> 100 µM
CCCNC(=N)NCCCC[C@H](NC(=O)[C@H](Cc1ccccc1)NC(=O)[C@H](CO)NC(=O)[C@H](Cc1ccccc1)NC(=O)CNC(=O)CN)C(=O)N[C@@H](Cc1ccccc1)C(N)=O (H-GGFSF[X12]F-NH2)	> 100 µM	> 100 µM
CCN(C)C(=N)NCCC[C@H](NC(=O)[C@H](Cc1ccccc1)NC(=O)[C@H](CO)NC(=O)[C@H](Cc1ccccc1)NC(=O)CNC(=O)CN)C(=O)N[C@@H](Cc1ccccc1)C(N)=O (H-GGFSF[X21]F-NH2)	> 100 µM	> 100 µM
N=C(N)NCCCC[C@H](NC(=O)[C@H](Cc1ccccc1)NC(=O)[C@H](CO)NC(=O)[C@H](Cc1ccccc1)NC(=O)CNC(=O)CN)C(=O)N[C@@H](Cc1ccccc1)C(N)=O (H-GGFSF[hArg]F-NH2)	1.91 µM	–
CCN(C)C(=N)NCC[C@H](NC(=O)[C@H](Cc1ccccc1)NC(=O)[C@H](CO)NC(=O)[C@H](Cc1ccccc1)NC(=O)CNC(=O)CN)C(=O)N[C@@H](Cc1ccccc1)C(N)=O (H-GGFSF[X7]F-NH2)	> 100 µM	> 100 µM
C/N=C(/NC)NCCC[C@H](NC(=O)[C@H](Cc1ccccc1)NC(=O)[C@H](CO)NC(=O)[C@H](Cc1ccccc1)NC(=O)CNC(=O)CN)C(=O)N[C@@H](Cc1ccccc1)C(N)=O (H-GGFSF[Arg(Me2s)]F-NH2)	> 100 µM	> 100 µM
CNC(=N)NCC[C@H](NC(=O)[C@H](Cc1ccccc1)NC(=O)[C@H](CO)NC(=O)[C@H](Cc1ccccc1)NC(=O)CNC(=O)CN)C(=O)N[C@@H](Cc1ccccc1)C(N)=O (H-GGFSF[X4]F-NH2)	> 100 µM	> 100 µM
N=C(NCCC[C@H](NC(=O)[C@H](Cc1ccccc1)NC(=O)[C@H](CO)NC(=O)[C@H](Cc1ccccc1)NC(=O)CNC(=O)CN)C(=O)N[C@@H](Cc1ccccc1)C(N)=O)N1CCC1 (H-GGFSF[X6]F-NH2)	> 100 µM	> 100 µM
CCN(CC)C(=N)NCCC[C@H](NC(=O)[C@H](Cc1ccccc1)NC(=O)[C@H](CO)NC(=O)[C@H](Cc1ccccc1)NC(=O)CNC(=O)CN)C(=O)N[C@@H](Cc1ccccc1)C(N)=O (H-GGFSF[X8]F-NH2)	> 100 µM	> 100 µM
CCN(CC)C(=N)NCCCC[C@H](NC(=O)[C@H](Cc1ccccc1)NC(=O)[C@H](CO)NC(=O)[C@H](Cc1ccccc1)NC(=O)CNC(=O)CN)C(=O)N[C@@H](Cc1ccccc1)C(N)=O (H-GGFSF[X14]F-NH2)	> 100 µM	> 100 µM
CNC(=N)NCCCC[C@H](NC(=O)[C@H](Cc1ccccc1)NC(=O)[C@H](CO)NC(=O)[C@H](Cc1ccccc1)NC(=O)CNC(=O)CN)C(=O)N[C@@H](Cc1ccccc1)C(N)=O (H-GGFSF[X10]F-NH2)	> 100 µM	> 100 µM
CC(C)CNC(=N)NCCCC[C@H](NC(=O)[C@H](Cc1ccccc1)NC(=O)[C@H](CO)NC(=O)[C@H](Cc1ccccc1)NC(=O)CNC(=O)CN)C(=O)N[C@@H](Cc1ccccc1)C(N)=O (H-GGFSF[X11]F-NH2)	2.75 µM	–
CCN(C)C(=N)NCCCC[C@H](NC(=O)[C@H](Cc1ccccc1)NC(=O)[C@H](CO)NC(=O)[C@H](Cc1ccccc1)NC(=O)CNC(=O)CN)C(=O)N[C@@H](Cc1ccccc1)C(N)=O (H-GGFSF[X2]F-NH2)	> 100 µM	> 100 µM
CC(C)CNC(=N)NCCC[C@H](NC(=O)[C@H](Cc1ccccc1)NC(=O)[C@H](CO)NC(=O)[C@H](Cc1ccccc1)NC(=O)CNC(=O)CN)C(=O)N[C@@H](Cc1ccccc1)C(N)=O (H-GGFSF[X16]F-NH2)	1.5 µM	–
N=C(NCCCC[C@H](NC(=O)[C@H](Cc1ccccc1)NC(=O)[C@H](CO)NC(=O)[C@H](Cc1ccccc1)NC(=O)CNC(=O)CN)C(=O)N[C@@H](Cc1ccccc1)C(N)=O)N1CCC1 (H-GGFSF[X24]F-NH2)	> 100 µM	> 100 µM
CCN(CC)C(=N)NCC[C@H](NC(=O)[C@H](Cc1ccccc1)NC(=O)[C@H](CO)NC(=O)[C@H](Cc1ccccc1)NC(=O)CNC(=O)CN)C(=O)N[C@@H](Cc1ccccc1)C(N)=O (H-GGFSF[X5]F-NH2)	> 100 µM	> 100 µM
C/N=C(/NCCCC[C@H](NC(=O)[C@H](Cc1ccccc1)NC(=O)[C@H](CO)NC(=O)[C@H](Cc1ccccc1)NC(=O)CNC(=O)CN)C(=O)N[C@@H](Cc1ccccc1)C(N)=O)N(C)C (H-GGFSF[X25]F-NH2)	> 100 µM	> 100 µM
H-GGFSFRF-NH2	1.64 µM	–
CCCNC(=N)NCCC[C@H](NC(=O)[C@H](Cc1ccccc1)NC(=O)[C@H](CO)NC(=O)[C@H](Cc1ccccc1)NC(=O)CNC(=O)CN)C(=O)N[C@@H](Cc1ccccc1)C(N)=O (H-GGFSF[Arg(ω-nPr)]F-NH2)	1.4 µM	–
CCNC(=N)NCCCC[C@H](NC(=O)[C@H](Cc1ccccc1)NC(=O)[C@H](CO)NC(=O)[C@H](Cc1ccccc1)NC(=O)CNC(=O)CN)C(=O)N[C@@H](Cc1ccccc1)C(N)=O (H-GGFSF[X20]F-NH2)	> 100 µM	> 100 µM
N=C(NCC[C@H](NC(=O)[C@H](Cc1ccccc1)NC(=O)[C@H](CO)NC(=O)[C@H](Cc1ccccc1)NC(=O)CNC(=O)CN)C(=O)N[C@@H](Cc1ccccc1)C(N)=O)N1CCC1 (H-GGFSF[X9]F-NH2)	> 100 µM	> 100 µM
C/N=C(\NC)NCC[C@H](NC(=O)[C@H](Cc1ccccc1)NC(=O)[C@H](CO)NC(=O)[C@H](Cc1ccccc1)NC(=O)CNC(=O)CN)C(=O)N[C@@H](Cc1ccccc1)C(N)=O (H-GGFSF[X13]F-NH2)	> 100 µM	> 100 µM
CN(C)C(=N)NCC[C@H](NC(=O)[C@H](Cc1ccccc1)NC(=O)[C@H](CO)NC(=O)[C@H](Cc1ccccc1)NC(=O)CNC(=O)CN)C(=O)N[C@@H](Cc1ccccc1)C(N)=O (H-GGFSF[X23]F-NH2)	> 100 µM	> 100 µM
CCNC(=N)NCCC[C@H](NC(=O)[C@H](Cc1ccccc1)NC(=O)[C@H](CO)NC(=O)[C@H](Cc1ccccc1)NC(=O)CNC(=O)CN)C(=O)N[C@@H](Cc1ccccc1)C(N)=O (H-GGFSF[Arg(Et)]F-NH2)	1.37 µM	–
CNC(=N)NCCC[C@H](NC(=O)[C@H](Cc1ccccc1)NC(=O)[C@H](CO)NC(=O)[C@H](Cc1ccccc1)NC(=O)CNC(=O)CNC(=O)[C@H](CCCCN)NC(=O)[C@H](CCCCN)NC(=O)[C@H](CCCNC(=N)N)NC(=O)[C@H](CO)NC(=O)[C@H](Cc1ccc(O)cc1)NC(=O)CNC(=O)[C@H](CC(N)=O)NC(=O)[C@H](CC(C)C)NC(=O)[C@H](CCC(=O)O)NC(=O)[C@H](CCC(=O)O)NC(=O)[C@H](C)NC(=O)[C@H](CC(C)C)NC(=O)[C@H](CC(N)=O)NC(=O)CNC(=O)[C@H](CC(C)C)NC(=O)[C@@H]1CCCN1C(=O)CNC(=O)[C@H](CO)NC(=O)[C@@H](N)[C@@H](C)O)C(=O)N[C@@H](Cc1ccccc1)C(N)=O (H-TSGPLGNLAEELNGYSRKKGGFSF[Arg(Me)]F-NH2)	0.0069 µM	–
